Compound activity from PubChem BioAssay.
Hits are enriched below; roughly 2.4% of the tested compounds scored in any of these assays.
S1P4 antag: S1P4 receptor antagonists, primary screen, cell-based; AID 1510, 2009; actives 0.26% (n = 220,000); Sphingosine 1-phosphate receptor 4 (Homo sapiens), O95977; S1P4-expressing cells, antagonist mode, reporter read-out; inhibition, % at 4.98 µM; in the data active means inhibition above about 29%;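 further: 0% = wells stimulated with agonist and 100% = vehicle wells without agonist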
NPY Y2 blocker: NPY-Y2 receptor antagonists, primary screen, cell-based; NPY-Y2 expressing cells, antagonist mode; inhibition, % at 2.7 µM; actives 0.99% (n = 140,000); AID 793, 2007; in the data active means inhibition above about 17%;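 further: 0% = vehicle with agonist challenge and 100% = reference antagonist with challenge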
NPY-Y2 PAM-ag: NPY-Y2 potentiators or agonists, primary screen, cell-based. Neuropeptide Y receptor type 2 (Homo sapiens), P49146. cells expressing NPY-Y2, potentiator/agonist read-out. activation, % at 3.6 µM. actives 0.45% (n = 220,000). AID 1359, 2008; in the data active means activation above about 27%;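 further: cells stimulated with NPY near EC25 plus isoproterenol at EC100; 0% = vehicle plus submaximal agonist and 100% = vehicle plus saturating agonist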
S1P4 agonist: S1P4 receptor agonists, primary screen, cell-based. Sphingosine 1-phosphate receptor 4 (Homo sapiens), O95977. S1P4-expressing cell line, agonist reporter assay. activation, % at 4.98 µM. actives 0.35% (n = 220,000). AID 1509, 2009; in the data active means activation above about 11%;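 further: 0% = DMSO vehicle and 100% = reference agonist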
NPY1 pot ag: NPY-Y1 receptor potentiators or agonists, primary screen, cell-based; Neuropeptide Y receptor type 1 (Homo sapiens), P25929; NPY-Y1 expressing cells, potentiator/agonist activation; activation, % at 3.6 µM; actives 0.37% (n = 220,000); in the data active means activation above about 33%, passing the limit was not always enough;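 further: cells stimulated with NPY at EC10 then isoproterenol at EC100; 0% = low agonist plus stimulus and 100% = saturating agonist plus stimulus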
Target sequence (P25929 whole entry, looked up): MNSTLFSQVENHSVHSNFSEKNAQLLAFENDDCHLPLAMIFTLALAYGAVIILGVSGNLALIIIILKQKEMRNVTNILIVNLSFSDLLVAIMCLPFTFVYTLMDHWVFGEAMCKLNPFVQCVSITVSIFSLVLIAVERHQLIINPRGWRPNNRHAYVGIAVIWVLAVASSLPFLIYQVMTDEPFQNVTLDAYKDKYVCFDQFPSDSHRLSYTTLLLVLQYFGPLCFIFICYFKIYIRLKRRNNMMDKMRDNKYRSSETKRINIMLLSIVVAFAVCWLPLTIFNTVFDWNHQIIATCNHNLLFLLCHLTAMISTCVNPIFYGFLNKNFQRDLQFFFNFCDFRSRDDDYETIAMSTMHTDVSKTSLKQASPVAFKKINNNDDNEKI
NPY-Y1 antag: NPY-Y1 receptor antagonists, primary screen, cell-based; actives 1% (n = 200,000); Neuropeptide Y receptor type 1 (Homo sapiens), P25929; HEK293-CNG Y1 cells, membrane potential fluorescence; NPY at EC95, then isoproterenol; inhibition, % at 3.6 µM;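 active means inhibition above the campaign mean inhibition of all tested compounds plus 3 SD, cut at about 20% in these data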;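 further: 0% = DMSO wells given NPY plus isoproterenol and 100% = isoproterenol alone without NPY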
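Benchmarks – high control isoproterenol alone, low control NPY with isoproterenol · Material – HEK293 Y1/CNG channel cell line · Times – dye 3 h, compound 60 min room temperature, stimulation 45 min · Probe or stimulus – NPY (25 nM), isoproterenol (1 µM), Ro 20-1724 (25 µM) · Evaluation – % inhibition of NPY effect · Signal – fluorescence, membrane potential probe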
S1P4 antag conf: S1P4 receptor antagonists, human, confirmation, cell-based; shares compounds with S1P4 antag; S1P4-expressing cell line, antagonist mode, reporter read-out; inhibition, % at 4.98 µM; actives 71% (n = 520); in the data active means inhibition above about 30%
S1P1 antag: S1P1 receptor antagonists, human, counter-screen for S1P4 antagonist project, cell-based. shares compounds with S1P4 antag. cell-based S1P1 antagonist counterscreen, inhibition. inhibition, % at 4.98 µM. actives 37% (n = 520); in the data active means inhibition above about 40%;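 further: receptor stimulated with S1P near its EC80; 0% = agonist stimulated wells and 100% = vehicle only wells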
An asterisk follows results filed as active; · = no result given.

SMILES | S1P4 antag | NPY Y2 blocker | NPY-Y2 PAM-ag | S1P4 agonist | NPY1 pot ag | NPY-Y1 antag | S1P4 antag conf | S1P1 antag
O=C(/C=C/c1ccc(Br)cc1)c1ccco1 | 54* | 7 | -13 | -1 | -44 | 7 | 81* | 18
Cc1ccc(-c2nc3ccccc3[nH]2)cc1NC(=O)c1sc2cc(Cl)ccc2c1Cl | -13 | 5 | -14 | -1 | -26 | 5 | · | ·
COc1ccc(C(=O)C(CCC(CNC(C)(C)C)C(=O)c2ccc(OC)cc2)CNC(C)(C)C)cc1 (centres undefined) | 73* | 1 | 4 | -6 | 5 | 4 | 37* | 22
COC(=O)c1ccc2c(c1)C(C)(C)C(/C=C/c1ccc(O)cc1)=[N+]2C | 42* | 10 | -15 | -1 | -10 | 13 | 120* | 157*
Cc1ccc(-c2nc(C=Nc3ccc(O)cc3)c(O)o2)cc1 | 31* | · | 22 | -1 | 12 | -5 | 43* | 40
Fc1c(F)c(F)c(/C=N/NC(=S)Nc2cccnc2)c(F)c1F | 40* | · | -1 | -3 | 5 | -1 | 66* | 19
COc1ccc(-c2nc3c4ccccc4ccn3c2CN2CCOCC2)cc1OC | -16 | · | -10 | 1 | -22 | · | · | ·
COc1ccc(OC)c(C2C(C#N)=C(N)Oc3cc(N)ccc32)c1 (centres undefined) | -8 | 3 | -3 | -1 | -3 | 2 | · | ·
COc1ccc(CN(C(=S)Nc2ccccc2)C2CC(=O)N(c3ccc(F)cc3)C2=O)cc1 (centres undefined) | 9 | -3 | 19 | -3 | 12 | -17 | · | ·
CCOC(=O)COc1cccc2c(=O)n(CC(=O)NCc3ccc(F)cc3)ccc12 | 33* | · | -20 | -1 | 6 | · | 30* | 73*
O=C(/C(=C/c1ccc(Cl)cc1)c1nc2ccccc2[nH]1)c1cccs1 | 44* | 46* | -9 | -1 | -50 | 23* | 116* | 74*
CC(C)(C)C(=O)Cn1ncc(Cl)c(Cl)c1=O | 53* | · | -16 | -1 | -29 | 16 | 78* | 24
Cc1c(O)ccc(NC(=O)/C=C/c2ccccc2)c1C | 57* | · | 2 | -1 | 11 | 0 | 61* | 13
COc1ccccc1N(C(=O)CCl)c1cn(C(C)=O)c2ccccc12 | 8 | · | 15 | -1 | 14 | · | · | ·
Cc1nn(C(C)(C)C)c(OC(=O)c2ccc3c(c2)OCO3)c1S(=O)(=O)c1ccccc1 | 5 | 3 | -8 | -1 | -29 | 2 | · | ·
Cc1ccc2cc(/C=C/C(=O)c3ccco3)c(Cl)nc2c1 | 37* | · | -21 | -1 | -32 | · | 68* | 0
Oc1ccccc1C1CC(c2cccs2)=NC(c2ccc(Cl)cc2)N1 (centres undefined) | 46* | · | 1 | 0 | 10 | -3 | 21 | 12
Cc1ccc(NC(=O)CN(C)C(=O)Cn2ncc(Cl)c(Cl)c2=O)cc1 | 82* | -1 | 10 | 1 | 3 | 10 | 106* | 79*
CCOC(=O)CSc1nc2sc(C)c(C)c2c(=O)n1C | 0 | 3 | -4 | -3 | -6 | 6 | · | ·
O=C(Cc1ccccc1)NCCC1=CCCCC1 | 12 | 7 | 5 | 3 | -3 | 1 | · | ·
COCC(C)Nc1nc(C)c(C(C)=O)s1 (centres undefined) | -2 | · | 8 | 1 | 9 | 5 | · | ·
O=C(Nc1ccc(Cl)cc1)c1cccnc1N1CCCCC1 | 95* | 5 | 11 | 1 | 10 | 4 | 2 | 11
CCOC(=O)c1cc2occc2n1Cc1c(F)cccc1Cl | -14 | 7 | 11 | -2 | -29 | 3 | · | ·
O=[N+]([O-])c1ccc(-n2nnnc2-c2ccccc2)c([N+](=O)[O-])c1 | 35* | 0 | 12 | -3 | -6 | 5 | 53* | 31
COC(=O)c1c(C)nn(-c2ccc(F)c(Cl)c2)c1-c1cc(C)on1 | 9 | · | -7 | 0 | -24 | · | · | ·
SMILES | S1P4 antag | NPY Y2 blocker | NPY-Y2 PAM-ag | S1P4 agonist | NPY1 pot ag | NPY-Y1 antag | S1P4 antag conf | S1P1 antag
Cc1ccc2cc(CN(CCN3CCCC3)C(=O)Nc3ccccc3)c(=O)[nH]c2c1C | 3 | 6 | -31 | -1 | -32 | 15 | · | ·
C=C1C(=O)C=C2CN(C(=O)c3ccccc3)[C@@](Cc3ccc(F)cc3)(C(=O)OC)[C@@H]12 | 60* | 1 | -1 | -1 | -26 | 0 | 119* | 143*
CCOC(=O)C(=Cc1ccc(Br)cc1)C(=O)OCC | 90* | · | -70 | 1 | -36 | · | 115* | 35
COc1ccc2c(c1)c(CC(=O)Nc1cc(C)ccc1C)c(C)n2C(=O)c1ccc(Cl)cc1 | 6 | 5 | -2 | 1 | 3 | 4 | · | ·
Fc1ccc(-c2csc3[n+]2CCS3)cc1 | -8 | 6 | 1 | 1 | -1 | 10 | · | ·
CCN(CC)CCNC(=O)c1ccc2c(c1NCCO)C(=O)c1ccccc1C2=O | 81* | · | 9 | 0 | 27 | · | -11 | -1
Cc1ccc(C)n1-c1ccc(C(=O)N2CCC(C(N)=O)CC2)cc1 | 44* | · | -8 | 0 | -31 | 0 | -1 | 0
Clc1ccc(-c2c[n+](Cc3ccc(Cl)cc3Cl)c3n2CCCCC3)cc1 | 15 | · | -12 | 0 | -16 | · | · | ·
CN1CCN(c2ccc(CNS(=O)(=O)c3ccsc3)cc2)CC1 | 1 | · | -7 | 1 | 8 | · | · | ·
O=C(/C=C/c1ccccc1)NC1CCCc2ccccc21 (centres undefined) | 54* | · | -3 | -1 | -6 | 3 | 54* | -21
CC(=O)NC(Cc1ccc(C(C)C)cc1)C(=O)NC1CCN(C(=O)c2cccc(C)c2)CC1 (centres undefined) | 11 | · | -7 | 1 | 6 | 0 | · | ·
CCN(CC)c1ccc2cc(NC(=O)CCC(=O)O)c(=O)oc2c1 | 32* | 0 | -8 | 2 | 15 | 6 | 59* | 45*
O=c1c(Cl)c(Cl)cnn1Cc1ccc(F)cc1 | 60* | · | 15 | -4 | 29 | -4 | 105* | 31
COc1ccc(C(=O)Nc2cccc(-c3nc4ncccc4o3)c2C)cc1 | 33* | 4 | 3 | -2 | 26 | 10 | 1 | -8
CCN(CC)CCN(Cc1cc2cc3c(cc2[nH]c1=O)OCO3)C(=S)NCc1ccco1 | -8 | · | -12 | 2 | -6 | 6 | · | ·
